This is one part of a sample in which hits are shown more often than they occur.
Lmaj promast: reduces viability of Leishmania major promastigotes; resazurin fluorescence viability; inhibition, % at 10 µM; 200,000 compounds, 9% hits; in the data active means inhibition above about 50%;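 further: promastigotes grown with compound for 44 hours at 28 °C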
UPR CHOP act: activators of apoptotic arm of unfolded protein response (CHOP). CHO-CHOP luciferase reporter, UPR activation, luminescence; percent of tunicamycin response over DMSO baseline. activation, % at 10 µM. 330,000 compounds, 0.34% hits. AID 449763;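 active means at 10 µM dose, activation of 40% or more, normalized to positive control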
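Assay system: CHO-CHOP cells, stable luciferase reporter of PERK-eIF2a-CHOP signalling / Buffer or medium: F12 plus 10% serum / Compound dosing: one dose, 10 µM in 0.5% DMSO / Times: 6 h compound treatment, 37 °C / Technique: luciferase luminescence / Read-out: % reporter activation, DMSO baseline versus tunicamycin full activation / Benchmarks: tunicamycin and DMSO controls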
CHOP inh: CHOP inhibition in unfolded protein response; 220,000 compounds, 3.8% hits; inhibition, % at 10 µM; CHO-K1 CHOP-promoter luciferase, tunicamycin-induced, 15-18 h;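 active means compounds that reduced the stress-induced luciferase reporter signal by more than about 70% of percent inhibition, limit read from the data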
Dynein cargo inh: blocks dynein driven cargo transport along microtubules. 3617.4 mouse cells, GR-EGFP nuclear translocation imaging; test concentration mostly 20 µM; stimulated with dexamethasone, 1 µM; stronger effect = lower value. z-score, hits read low. 220,000 compounds, 0.47% hits;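 active means plate z-score of nuclear minus cytoplasmic receptor signal below a set negative limit, without overly bright fluorescence or cell loss, cut at about -3.5 in these data, passing the limit was not always enough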;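 further: z-score of nuclear minus cytoplasmic ring GR-EGFP intensity difference per well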
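medium = tetracycline-free induction medium containing charcoal-stripped FBS | probe or stimulus = dexamethasone, 1.0 µM final | timing = 48 h induction, then 1 h compound, then 30 min agonist, 37 °C | detection = automated 10x imaging of fixed Hoechst-stained cells | read-out basis = nuclear versus cytoplasmic GR-EGFP signal, averaged per well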
XBP1 UPR activ: adaptive UPR (XBP1) activation | CHO-XBP1 luciferase reporter, IRE1-XBP1 UPR activation, luminescence; percent of tunicamycin response, DMSO as zero | activation, % at 20 µM | 330,000 compounds, 0.33% hits;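 active means versus positive control, 20 µM dose yields 30% or more activation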
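Material: CHO cell line with stable XBP1 luciferase reporter; schedule: 16-18 h cell attachment at 37 °C, then 6 h compound exposure; signal: glow luminescence from Steady-Glo reagent; medium: serum-containing F12 medium, 10% FBS; benchmarks: tunicamycin 10 µg/mL and vehicle-only wells; read-out: percent activation relative to tunicamycin reference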
T cruzi inh: blocks replication of Trypanosoma cruzi; inhibition, % (test concentration not listed); T. cruzi beta-gal in NIH3T3, luminescence, 90 h; 300,000 compounds, 1.4% hits;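 active means mean inhibition across valid replicates above about 55%, limit read from the data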;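 further: signal also drops with host cell toxicity which is not excluded here; higher percent means less beta-gal luminescence so fewer parasites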
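System: NIH/3T3 fibroblasts plus reporter T. cruzi. Medium: DMEM plus 2% FBS. Probe or stimulus: 5000 reporter trypomastigotes per well. Compound: single 50 nL compound addition per well in DMSO. Incubation: co-culture of at least 90 h after 3 h attachment. Detection: GalScreen β-gal luminescence, detergent lysis, 60 min. Evaluation: parasite load inhibition, %.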
Each line names hits and unclear results; the compound was inactive in the other large screens.

O=C(/C=C/c1ccc(Cl)cc1Cl)Nc1ccncc1	Lmaj promast 95
CCC(C)c1ccc(OCCCCN2CCOCC2)cc1 (stereo not drawn)	Lmaj promast 97.0
Cc1ccc(NC(=O)C2(c3ccccc3)CC2(Cl)Cl)cc1C (stereo not drawn)	Lmaj promast 67
COc1ccccc1N1CCN(C(C)C(=O)N2CC(C)OC(C)C2)CC1 (stereo not drawn)	none
CCOC(=O)C1(CCOc2ccccc2)CCN(Cc2cc(OC)c(O)c(OC)c2)CC1	none (no result: Lmaj promast, CHOP inh, Dynein cargo inh)
c1ccc2c(Nc3ccc4c(c3)OCCO4)c3c(nc2c1)CCC3	Lmaj promast 88
N=c1ccn2c(n1)OC1[C@@H](O)[C@@H](CO)O[C@H]12 (stereo partly drawn)	none (no result: Lmaj promast, UPR CHOP act, Dynein cargo inh, XBP1 UPR activ, T cruzi inh)
COc1ccc(NS(=O)(=O)c2cc(NC(=O)c3ccc(C)o3)ccc2N2CCCCC2)cc1	Lmaj promast 99
Cc1cc(Cl)c(OCCOCCN2CCCC(C)C2)c(Br)c1 (stereo not drawn)	Lmaj promast 99, T cruzi inh 73
CCn1c(SCC(=O)Nc2ccc(N3CCOCC3)c(Cl)c2)nnc1-c1ccc(N)cc1	Lmaj promast 73.5
COc1ccc(N(C(=O)c2ccccc2C)S(=O)(=O)c2cccs2)cc1	Lmaj promast 94
CCOc1cccc2sc(=NC(=O)CCS(=O)(=O)c3ccccc3)n(CC)c12	none (no result: Lmaj promast, CHOP inh, Dynein cargo inh)
CCOc1ccc(S(=O)(=O)N2CCC(C(=O)NCCN3CCOCC3)CC2)cc1C	none (no result: Lmaj promast, CHOP inh, Dynein cargo inh)
CCOc1ccc(NC(=O)C(NC(=O)C2CCC(C)CC2)C(C)C)cc1 (stereo not drawn)	none
Cc1[nH]c2ccccc2c1C(=O)/C=C\c1ccccc1Cl	CHOP inh 74
Cc1c(CC(=O)N[C@H](C(=O)O)C(C)C)c(=O)oc2cc3c(cc12)CCC(C)(C)O3	none (no result: Lmaj promast, CHOP inh, Dynein cargo inh)
COc1cccc(OC)c1C(=O)NC(=O)Oc1c(F)cccc1F	none (no result: Lmaj promast, CHOP inh, Dynein cargo inh)
CCOc1ccc(C(C(=O)NC2CCCCC2)N(C(=O)Cc2cccs2)c2ccc(-n3cnnn3)c(OC)c2)cc1 (stereo not drawn)	CHOP inh 84
CN1CCN(C(=S)NC(=O)c2ccc(C(C)(C)C)cc2)CC1	none
O=C(C1CCN(c2nnc(-n3cccc3)s2)CC1)N1CCN(c2cccc(C(F)(F)F)c2)CC1	CHOP inh 77
O=C(COc1ccc(F)cc1Cl)Nc1cc(S(=O)(=O)N2CCOCC2)ccc1N1CCCCC1	T cruzi inh 63 (no result: Lmaj promast, CHOP inh, Dynein cargo inh)
Cc1ccc2nc(N3CCN(c4cccc(C)c4C)CC3)c3nnnn3c2c1	none
CCCOC(=O)C[N+](C)(C)CCOC1CC2CCC1(C)C2(C)C (stereo not drawn)	none (no result: Lmaj promast)
CC(C)(c1ccccc1)c1ccc(OCCCN2CCNCC2)cc1	Lmaj promast 100, T cruzi inh 64
Cc1ccc2[nH]c3c(N4CCCCCC4)ncnc3c2c1	Lmaj promast 60 (no result: UPR CHOP act, XBP1 UPR activ)
COc1ccc(N=C2NC(=O)/C(=C\C=C\c3ccccc3)S2)cc1	none
Cn1nc([N+](=O)[O-])nc1Oc1ccccc1	T cruzi inh 79
CCCCN(CCCC)Cc1cc2ccccc2c2c1COC2	CHOP inh 76
O=C(C1CCCN(S(=O)(=O)c2cccc3nonc23)C1)N1CCN(c2cccc(Cl)c2)CC1 (stereo not drawn)	Lmaj promast 93
COC(=O)C1CN(S(=O)(=O)c2cc(OC)ccc2OC)CCS1 (stereo not drawn)	none (no result: Lmaj promast, CHOP inh, Dynein cargo inh)
O=C(c1ccccc1)C1CCN(CC(=O)N2CCN(c3ccccc3)CC2)CC1	Lmaj promast 92
CCOC(=O)/C=C/COc1ccccc1[N+](=O)[O-]	none
CN(C)S(=O)(=O)Nc1ccc(Oc2ccccc2)cc1	Lmaj promast 82.2
COc1ccc(OC)c(NC(=O)CCc2c[nH]c3ccccc23)c1	none
CC(C)Oc1cc2oc(=O)c3c(c2cc1Cl)CCC3	CHOP inh 82
O=C(c1ccc(Cl)cc1)c1ccc(OCC(O)CN2CCOCC2)cc1 (stereo not drawn)	Lmaj promast 63.0
O=C(CSc1cc(Cl)ccc1Cl)NC1CCCc2ccccc21 (stereo not drawn)	Lmaj promast 57
NS(=O)(=O)c1ccc(CNC(=S)Nc2ccc(Cl)c(Cl)c2)cc1	none
CC(C)NC(=O)c1ccc(CN2CCc3ccccc3C2)cc1	none (no result: Lmaj promast, CHOP inh, Dynein cargo inh)
CCOc1ccccc1C(=O)N1CCN(c2cccc(Cl)c2)CC1	none (no result: CHOP inh)
